Results: paper PMC2614345 (Toxicology and applied pharmacology, 2008)
Where two headings read alike, the source gives them in different places.

Legend:
[1] = 25 mg/kg DAPM, ref Dugas et al., 2001, cited from earlier work
rats = conditions: ref Dugas et al., 2001, cited from earlier work
[2] = Biliary excretion of DAPM metabolites; assay type: in vivo, Sprague Dawley rats; conditions: for biliary excretion, male compared to female rats: AUC analysis, 25 and 50 mg/kg DAPM; for AUC for DAPM metabolite elimination in the bile, Females: female rats; for AUC for DAPM metabolite elimination in the bile, Females / AUC for DAPM metabolite elimination in the bile, Males: bile collected 6 h, mean ± SEM, n=4–6; for AUC for DAPM metabolite elimination in the bile, Males: male rats
Outline: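 Sprague Dawley rats of both sexes (12–15 wk) under pentobarbital, with biliary, duodenal and peritoneal cannulas and duodenal taurocholate infusion; 1 h basal bile. Gavage of [14C]-test compound, 25 or 50 mg/kg in 35% ethanol, 2 mL/kg. Bile taken for 6 h in 15-min fractions, deproteinized, then C18 HPLC with UV 254 nm and radioisotope detection. Per-rat nmol-versus-time AUC; group mean ± SEM, n=4–6; two-way ANOVA.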

SMILES | maximum rate of biliary excretion of metabolite ([1]; female rats, maximum at 45 min) | maximum rate of biliary excretion of metabolite ([1]; male rats, maximum at 15 min) | threshold dose for observing injury (rats; female rats) [mg/kg] | threshold dose for observing injury (rats; male rats) [mg/kg] | biliary excretion, male compared to female rats [2] | AUC for DAPM metabolite elimination in the bile, Females ([2]; DAPM 25 mg/kg by gavage) [nmol·h] | AUC for DAPM metabolite elimination in the bile, Females ([2]; DAPM 50 mg/kg by gavage) [nmol·h] | AUC for DAPM metabolite elimination in the bile, Males ([2]; DAPM 25 mg/kg by gavage) [nmol·h] | AUC for DAPM metabolite elimination in the bile, Males ([2]; DAPM 50 mg/kg by gavage) [nmol·h]
Nc1ccc(Cc2ccc(N)cc2)cc1 [DAPM, 4,4’-Methylenedianiline] | ~ 9 µg/min*kg | ~ 18 µg/min*kg | 25 | 50 | biliary excretion in males was likewise greater than that in female rats | 29 ± 14 | 67 ± 31 | 155 ± 22 | 176 ± 74
CC(=O)Nc1ccc(Cc2ccc(N)cc2)cc1 [Metabolite M5, N-acetyl-DAPM] |  |  |  |  | greater in male compared to female rats | 39 ± 13 | 132 ± 70 | 175 ± 11 | 259 ± 86
